Experimental data: ChEMBL document CHEMBL1152322, “Evaluating indole-related derivatives as precursors in the directed biosynthesis of diazepinomicin analogues” (2009)
In brackets after ≈: the same amount, converted by molar mass.

Assays:
Type in all cases: functional
Staphylococcus aureus [1] = test: Antimicrobial activity against Staphylococcus aureus 375 ATCC 3538p after 18 hrs by broth dilution method; details: Staphylococcus aureus, 375, 18 h
Outline: (§1)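 MIC by broth dilution per NCCLS recommendations in Mueller-Hinton II medium. Inoculum 5 × 10^5 cfu/mL, antibiotic concentrations 128-0.0625 µg/mL. Microtiter plates incubated 18 h at 35 °C in ambient air. MIC read at end of incubation.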

Staphylococcus aureus [2] = test: Antimicrobial activity against methicillin-resistant Staphylococcus aureus 310 SSC8224 after 18 hrs by broth dilution method; details: Staphylococcus aureus, 310, 18 h
Outline: (§2)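 MIC by broth dilution following NCCLS recommendations, Mueller-Hinton II medium; inoculum 5 × 10^5 cfu/mL; antibiotic range 128-0.0625 µg/mL; microtiter plates incubated 18 h at 35 °C in ambient air; MIC read after incubation.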

Enterococcus faecium [3] = test: Antimicrobial activity against vancomycin-resistant Enterococcus faecium 379 NC12204 after 18 hrs by broth dilution method; details: Enterococcus faecium, 379, 18 h; outline: as §2
Enterococcus faecium [4] = test: Antimicrobial activity against Enterococcus faecium 436 ID3151 after 18 hrs by broth dilution method; details: Enterococcus faecium, 436, 18 h; outline: as §1
Escherichia coli [5] = test: Antimicrobial activity against Escherichia coli 389 GC4560 expressing imp after 18 hrs by broth dilution method; details: Escherichia coli, 389, 18 h; outline: as §1
Escherichia coli [6] = test: Antimicrobial activity against Escherichia coli 442 GC4559 after 18 hrs by broth dilution method; details: Escherichia coli, 442, 18 h; outline: as §1
Candida albicans = test: Antimicrobial activity against Candida albicans 54 CA300 after 18 hrs by broth dilution method; details: Candida albicans, 54, 18 h; outline: as §1

SMILES | MIC (Staphylococcus aureus [1]) | MIC (Staphylococcus aureus [2]) | MIC (Enterococcus faecium [3]) | MIC (Enterococcus faecium [4]) | MIC (Escherichia coli [5]) | MIC (Escherichia coli [6]) | MIC (Candida albicans)
CC(C)=CCC/C(C)=C/CC/C(C)=C/CN1C(=O)c2cccc(O)c2Nc2c(O)cc(O)cc21 [DIAZEPINOMICIN] | 16 µg/mL (≈ 34.6 µM) | 8 µg/mL (≈ 17.3 µM) | 32 µg/mL (≈ 69.2 µM) | 64 µg/mL (≈ 138 µM) | > 128 µg/mL | > 128 µg/mL | > 128 µg/mL
CC(C)=CCC/C(C)=C/CC/C(C)=C/CN1C(=O)c2cc(F)cc(O)c2Nc2c(O)cc(O)cc21 | 16 µg/mL (≈ 33.3 µM) | 8 µg/mL (≈ 16.6 µM) | 16 µg/mL (≈ 33.3 µM) | 32 µg/mL (≈ 66.6 µM) | > 128 µg/mL | > 128 µg/mL | > 128 µg/mL
CC(C)=CCC/C(C)=C/CC/C(C)=C/CN1C(=O)c2ccc(F)c(O)c2Nc2c(O)cc(O)cc21 | 32 µg/mL (≈ 66.6 µM) | 16 µg/mL (≈ 33.3 µM) | 32 µg/mL (≈ 66.6 µM) | 32 µg/mL (≈ 66.6 µM) | > 128 µg/mL | > 128 µg/mL | > 128 µg/mL
